Data published in ChEMBL document CHEMBL5724801, “EUbOPEN Chemogenomics Library - Multiplex” (2024).
“And” between values parts separate entries of the source, which are not always exact repeats. Identical values can stand only once.

Tested on: Fibroblast
Test: Multiplex assay against human fibroblast
Type: toxicity, cell-based
In short: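 Live cells were stained at seeding with Hoechst33342, BioTracker Green Microtubule Cytoskeleton Dye, MitoTracker Red and Annexin V Alexa Fluor 680. Following compound addition, they were imaged on a CQ1 microscope at 37°C and 5% CO2 and gated by CellPathfinder machine learning into Hoechst high-intensity objects or normal cells, with normal cells split into healthy, pyknosed or fragmented nuclei and pyknosed cells into mitotic or apoptotic. Tubulin, mitochondrial-mass and membrane-permeability phenotypes are per cents of healthy-nucleus cells.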

[1] = 12 h, 1 µM, compound concentration 1 uM
[2] = 12 h, 10 µM, compound concentration 10 uM
[3] = 24 h, 1 µM, compound concentration 1 uM
[4] = 24 h, 10 µM, compound concentration 10 uM
[5] = 48 h, 1 µM, compound concentration 1 uM
[6] = 48 h, 10 µM, compound concentration 10 uM

CCCCC1=NC2(CCCC2)C(=O)N1Cc1ccc(-c2ccccc2-c2nnn[nH]2)cc1 [IRBESARTAN]
Population Apoptotic (%) [1]: 40% and 38%
Population Fragmented Nuclei (%) [1]: 14% and 24%
Population Healthy Nuclei (%) [1]: 67% and 55%
Population Hoechst High Intensity Objects (%) [1]: 1% and 3%
Population Membrane Permeable-Phenotype (%) [1]: 0% and 7%
Population Mitochondria Different-Phenotype (%) [1]: 5% and 2%
Population Mitotic Cells (%) [1]: 59% and 61%
Population Normal (%) [1]: 98% and 96%
Population Pyknosed Nuclei (%) [1]: 17% and 20%
Population Tubulin-Different-Phenotype (%) [1]: 28% and 43%
Total Cell Count [1]: 159 and 187
Population Apoptotic (%) [2]: 60% and 45%
Population Fragmented Nuclei (%) [2]: 11% and 32%
Population Healthy Nuclei (%) [2]: 74% and 48%
Population Hoechst High Intensity Objects (%) [2]: 3% and 7%
Population Membrane Permeable-Phenotype (%) [2]: 3% and 12%
Population Mitochondria Different-Phenotype (%) [2]: 4% and 3%
Population Mitotic Cells (%) [2]: 40% and 54%
Population Normal (%) [2]: 96% and 92%
Population Pyknosed Nuclei (%) [2]: 13% and 18%
Population Tubulin-Different-Phenotype (%) [2]: 37% and 53%
Total Cell Count [2]: 151 and 129
Population Apoptotic (%) [3]: 47% and 31%
Population Fragmented Nuclei (%) [3]: 19% and 25%
Population Healthy Nuclei (%) [3]: 69% and 57%
Population Hoechst High Intensity Objects (%) [3]: 2% and 3%
Population Membrane Permeable-Phenotype (%) [3]: 1%
Population Mitochondria Different-Phenotype (%) [3]: 3% and 0%
Population Mitotic Cells (%) [3]: 52% and 68%
Population Normal (%) [3]: 97% and 96%
Population Pyknosed Nuclei (%) [3]: 10% and 16%
Population Tubulin-Different-Phenotype (%) [3]: 22% and 40%
Total Cell Count [3]: 170 and 183
Population Apoptotic (%) [4]: 56% and 45%
Population Healthy Nuclei (%) [4]: 74% and 47%
Population Hoechst High Intensity Objects (%) [4]: 1% and 2%
Population Membrane Permeable-Phenotype (%) [4]: 3% and 8%
Population Mitochondria Different-Phenotype (%) [4]: 7% and 5%
Population Mitotic Cells (%) [4]: 44% and 55%
Population Normal (%) [4]: 98% and 97%
Population Pyknosed Nuclei (%) [4]: 16%
Population Tubulin-Different-Phenotype (%) [4]: 37% and 60%
Total Cell Count [4]: 155 and 125
Population Apoptotic (%) [5]: 60% and 55%
Population Fragmented Nuclei (%) [5]: 21% and 31%
Population Healthy Nuclei (%) [5]: 69% and 58%
Population Hoechst High Intensity Objects (%) [5]: 3% and 2%
Population Membrane Permeable-Phenotype (%) [5]: 0% and 2%
Population Mitochondria Different-Phenotype (%) [5]: 4% and 1%
Population Mitotic Cells (%) [5]: 40% and 44%
Population Normal (%) [5]: 96% and 97%
Population Pyknosed Nuclei (%) [5]: 8% and 10%
Population Tubulin-Different-Phenotype (%) [5]: 31% and 39%
Total Cell Count [5]: 173 and 178
Population Apoptotic (%) [6]: 61% and 37%
Population Fragmented Nuclei (%) [6]: 14% and 37%
Population Healthy Nuclei (%) [6]: 66% and 48%
Population Hoechst High Intensity Objects (%) [6]: 2% and 0%
Population Membrane Permeable-Phenotype (%) [6]: 1% and 3%
Population Mitochondria Different-Phenotype (%) [6]: 5% and 1%
Population Mitotic Cells (%) [6]: 38% and 62%
Population Normal (%) [6]: 97% and 99%
Population Pyknosed Nuclei (%) [6]: 18% and 13%
Population Tubulin-Different-Phenotype (%) [6]: 38% and 58%
Total Cell Count [6]: 141 and 117

Cl.Cl.OCCOCCN1CCN(C(c2ccccc2)c2ccc(Cl)cc2)CC1 (stereo not given) [HYDROXYZINE HYDROCHLORIDE]
Population Apoptotic (%) [1]: 43% and 51%
Population Fragmented Nuclei (%) [1]: 11% and 22%
Population Healthy Nuclei (%) [1]: 75% and 57%
Population Hoechst High Intensity Objects (%) [1]: 1% and 7%
Population Membrane Permeable-Phenotype (%) [1]: 0% and 8%
Population Mitochondria Different-Phenotype (%) [1]: 4% and 6%
Population Mitotic Cells (%) [1]: 56% and 48%
Population Normal (%) [1]: 98% and 92%
Population Pyknosed Nuclei (%) [1]: 13% and 20%
Population Tubulin-Different-Phenotype (%) [1]: 25% and 46%
Total Cell Count [1]: 177 and 155
Population Apoptotic (%) [2]: 47% and 40%
Population Fragmented Nuclei (%) [2]: 27% and 19%
Population Healthy Nuclei (%) [2]: 58% and 47%
Population Hoechst High Intensity Objects (%) [2]: 2% and 7%
Population Membrane Permeable-Phenotype (%) [2]: 0% and 7%
Population Mitochondria Different-Phenotype (%) [2]: 14% and 6%
Population Mitotic Cells (%) [2]: 52% and 59%
Population Normal (%) [2]: 97% and 92%
Population Pyknosed Nuclei (%) [2]: 14% and 32%
Population Tubulin-Different-Phenotype (%) [2]: 45% and 58%
Total Cell Count [2]: 247 and 178
Population Apoptotic (%) [3]: 30% and 44%
Population Fragmented Nuclei (%) [3]: 9% and 26%
Population Healthy Nuclei (%) [3]: 78% and 54%
Population Hoechst High Intensity Objects (%) [3]: 1% and 5%
Population Membrane Permeable-Phenotype (%) [3]: 2% and 5%
Population Mitochondria Different-Phenotype (%) [3]: 6% and 3%
Population Mitotic Cells (%) [3]: 70% and 55%
Population Normal (%) [3]: 98% and 94%
Population Pyknosed Nuclei (%) [3]: 12% and 18%
Population Tubulin-Different-Phenotype (%) [3]: 30% and 47%
Total Cell Count [3]: 163 and 154
Population Apoptotic (%) [4]: 51% and 36%
Population Fragmented Nuclei (%) [4]: 28% and 29%
Population Healthy Nuclei (%) [4]: 62% and 50%
Population Hoechst High Intensity Objects (%) [4]: 1% and 9%
Population Membrane Permeable-Phenotype (%) [4]: 1% and 6%
Population Mitochondria Different-Phenotype (%) [4]: 10% and 6%
Population Mitotic Cells (%) [4]: 48% and 63%
Population Normal (%) [4]: 98% and 90%
Population Pyknosed Nuclei (%) [4]: 9% and 20%
Population Tubulin-Different-Phenotype (%) [4]: 47% and 66%
Total Cell Count [4]: 284 and 198
Population Apoptotic (%) [5]: 60% and 42%
Population Fragmented Nuclei (%) [5]: 17% and 34%
Population Healthy Nuclei (%) [5]: 68% and 56%
Population Hoechst High Intensity Objects (%) [5]: 4% and 3%
Population Membrane Permeable-Phenotype (%) [5]: 0% and 2%
Population Mitochondria Different-Phenotype (%) [5]: 3% and 5%
Population Mitotic Cells (%) [5]: 39% and 57%
Population Normal (%) [5]: 95% and 96%
Population Pyknosed Nuclei (%) [5]: 13% and 9%
Population Tubulin-Different-Phenotype (%) [5]: 31% and 44%
Total Cell Count [5]: 175 and 155
Population Apoptotic (%) [6]: 80% and 37%
Population Fragmented Nuclei (%) [6]: 22% and 36%
Population Healthy Nuclei (%) [6]: 69% and 47%
Population Hoechst High Intensity Objects (%) [6]: 4% and 6%
Population Membrane Permeable-Phenotype (%) [6]: 0% and 11%
Population Mitochondria Different-Phenotype (%) [6]: 7% and 2%
Population Normal (%) [6]: 95% and 94%
Population Pyknosed Nuclei (%) [6]: 8% and 15%
Population Tubulin-Different-Phenotype (%) [6]: 62% and 57%
Total Cell Count [6]: 272 and 200
